Assay results pooled from the literature.
Target: Death-associated protein kinase 2 (DAPK2, Homo sapiens, UniProt Q9UIK4)

CNC(=O)c1cc(Oc2ccc(NC(=O)Nc3ccc(Cl)c(C(F)(F)F)c3)cc2)ccn1 — inhibition (enzyme activity, inhibitor; 0.3 µM): 5%
Cc1cc(NC(=O)c2cccc3cc(-c4cccc5[nH]nc(N)c45)ccc23)ccc1F — activity vs control (enzyme activity, inhibitor; 0.1 µM): 96%
CCCS(=O)(=O)Nc1ccc(F)c(C(=O)c2c[nH]c3ncc(-c4ccc(Cl)cc4)cc23)c1F — inhibition (enzyme activity, inhibitor; 1 µM): < 10%
C[C@@H]1CN(c2cc(-c3nn(C)c4ccc(OC5(C)CC5)cc34)ncn2)C[C@H](C)O1 — remaining binding (cell-free assay, competition with immobilised ligand; 1 µM): 89%
Cc1sc(C(=O)NC2COC2)cc1-n1cc(NC(=O)Nc2c(F)cccc2Cl)cn1 — remaining activity (enzyme activity, inhibitor; 10 µM): 99.5%
O=C(Nc1ccc(Oc2ccc(F)cc2)cc1)N1CCc2ncccc2[C@H]1c1ccc(F)cc1 — remaining binding (cell-free assay, competition with immobilised ligand; 1 µM): 100%
CC(C)(C)c1nc(-c2cccc(NS(=O)(=O)c3c(F)cccc3F)c2F)c(-c2ccnc(N)n2)s1 — remaining activity (enzyme activity, inhibitor, radiometric; 1 µM): 92%
N#CCCc1ccc2c(c1)-c1[nH]c3ccc([N+](=O)[O-])cc3c1CC(=O)N2 — remaining signal (cell-free assay; 0.5 µM): 96.5%
Cc1ccc(Nc2nccc(N(C)c3ccc4c(C)n(C)nc4c3)n2)cc1S(N)(=O)=O — inhibition (enzyme activity, inhibitor; 0.3 µM): 1%
CO[C@@H](C)c1c(Nc2ccc([C@@H](N(C)C(=O)C3CCS(=O)(=O)CC3)C(F)(F)F)cc2)cnc2cc(Cl)nn12 — remaining binding (binding, competition with immobilised ligand; 1 µM): 41%
CCN(CC)c1ccc(C2=NNC(=O)CC2C)cc1[N+](=O)[O-] (stereo not shown) — remaining activity (enzyme activity, inhibitor; 10 µM): 99%
CC(C)(O)[C@H]1CC[C@H](Nc2ccc3ncc(-c4cccc(C(F)(F)F)c4)n3n2)CC1 — remaining activity (enzyme activity, inhibitor; 1 µM): 107%
COc1ccc2c(c1)O[C@@H](c1ccc(OC)c(OC)c1)C[C@H]2NC(=O)C1(c2ccc3c(c2)OC(F)(F)O3)CC1 — remaining binding (cell-free assay, competition with immobilised ligand; 1 µM): 98%
CCN(CC)CCNC(=O)c1c(C)[nH]c(/C=C2\C(=O)Nc3ccc(F)cc32)c1C — inhibition (enzyme activity, inhibitor; 0.3 µM): 30%
COc1cc(-c2cn(C3CCc4c(F)cccc4N(CC(F)(F)F)C3=O)nn2)ccc1-n1cnc(C)c1 (stereo not shown) — remaining binding (cell-free assay, competition with immobilised ligand; 1 µM): 100%
Cc1cnc(NC2CCOCC2)nc1-n1cnc(C(=O)NC(CN)c2cc(F)cc(Cl)c2)c1 (stereo not shown) — remaining activity (enzyme activity, inhibitor, radiometric; 1 µM): 108%
